Reference: ChEMBL document CHEMBL3352013, “The design and synthesis of potent and selective inhibitors of Trypanosoma brucei glycogen synthase kinase 3 for the treatment of human african trypanosomiasis” (J Med Chem, 2014)

How the values were obtained:
[1] = Inhibition of Trypanosoma brucei GSK3 using biotinylated GSP2 substrate by flashplate assay
Procedure, shortened: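 Radiometric Flashplate assay: 2.5 nM TbGSK3 short, 1 μM biotinylated GSP2, 1 μM ATP plus [γ-33P]-ATP. 10-point titration 30 μM to 0.3 nM final, 1% DMSO. IC50 averaged over two or more experiments; standard GW8510 used for reproducibility (MSR).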

[2] = target: Glycogen synthase kinase-3 (Homo sapiens, UniProt P49840+P49841); assay: Inhibition of human GSK3 using biotinylated GSP2 substrate by flashplate assay; format: protein assay
CDK2/Cyclin A2 = CDK2/Cyclin A2 (Homo sapiens, UniProt P24941); assay: Inhibition of human CDK2/cyclin A using Biotin-C6-PKTPKKAKKL substrate; format: protein-complex assay
[3] = Selectivity ratio, ratio of IC50 for human CDK2/cyclin A to IC50 for Trypanosoma brucei GSK3
[4] = test system: Trypanosoma brucei brucei; assay: Trypanocidal activity against bloodstream stage of Trypanosoma brucei brucei assessed as inhibition of proliferation after 72 hrs; format: functional, organism-based
Procedure, shortened: (§1)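 Resazurin viability assay: 2 × 10³ cells/well (MRC5 in MEM + 10% FBS; bloodstream-form T. b. brucei in appropriate medium), compounds 50 μM to 0.5 nM, 37 °C, 5% CO₂ for 69 h, then resazurin 50 μM final for further 4 h; fluorescence read. Concentration giving 50% growth inhibition over 72 h; average of two or more experiments.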

MRC5 = assay: Cytotoxicity against human MRC5 cells assessed as growth inhibition after 72 hrs; format: cell-based; conditions: MRC5, 72 h; procedure, shortened: as §1
[5] = Selectivity ratio, ratio of IC50 for human GSK3 to IC50 Trypanosoma brucei GSK3

SMILES	IC50 [2] [µM]	IC50 (CDK2/Cyclin A2) [µM]	Ratio IC50 [3]	Ratio IC50 [5]	IC50 [1] [µM]	EC50 [4] [µM]	EC50 (MRC5) [µM]
CO[C@H]1CC[C@H](NC(=O)c2n[nH]cc2NC(=O)c2ccc(N3CCCC3)cc2)CC1	< 0.005	0.13	6.8		0.019	2.7	> 50
CO[C@H]1CC[C@H](NC(=O)c2n[nH]cc2NC(=O)c2cc(F)cc(F)c2)CC1	< 0.005	0.083	3.5		0.024	2.6	0.6
CO[C@H]1CC[C@H](NC(=O)c2n[nH]cc2NC(=O)C2CCC(F)(F)CC2)CC1	0.008	1	2	0.16	0.5	16	> 50
CO[C@H]1CC[C@H](NC(=O)c2n[nH]cc2NC(=O)c2cc3ccccn3n2)CC1	< 0.005	0.042	0.67		0.063	1.9	1
CO[C@H]1CC[C@H](NC(=O)c2n[nH]cc2NC(=O)c2cc3ccccc3o2)CC1	< 0.005				0.013	1.2	0.8
COc1cccc(OC)c1C(=O)Nc1c[nH]nc1C(=O)NCC1CCCCC1					0.001	7.7	> 50
CO[C@H]1CC[C@H](NC(=O)c2n[nH]cc2NC(=O)Cc2c(Cl)cccc2Cl)CC1	0.2	0.29	1.3	0.87	0.23	7.3	3.1
CO[C@H]1CC[C@H](NC(=O)c2n[nH]cc2NC(=O)c2ccc(OC(F)F)cc2)CC1	< 0.005	0.27	17		0.016	1.1	2.5
CO[C@H]1CC[C@H](NC(=O)c2n[nH]cc2NC(=O)Cc2ccccc2F)CC1	0.14	0.82	2.1	0.35	0.39	23	> 50
CO[C@H]1CC[C@H](NC(=O)c2n[nH]cc2NC(=O)c2cc(Cl)cc(Cl)c2)CC1	< 0.005	0.63	11		0.057	9.6	13
CO[C@H]1CC[C@H](NC(=O)c2n[nH]cc2NC(=O)c2ccccc2C(F)(F)F)CC1	< 0.013	0.1	5.6		0.018	2.3	3.3
CO[C@H]1CC[C@H](NC(=O)c2n[nH]cc2NC(=O)c2ccccc2F)CC1	< 0.005	0.014		0.25	0.02	0.4	1
CO[C@H]1CC[C@H](NC(=O)c2n[nH]cc2NC(=O)c2ccc(N3CCN(C)CC3)cc2)CC1	< 0.005	1	14		0.07	2	20
CO[C@H]1CC[C@H](NC(=O)c2n[nH]cc2NC(=O)c2c(C)nc3ccccn23)CC1	0.042	2.2	22	0.42	0.1	2.9	34
CO[C@H]1CC[C@H](NC(=O)c2n[nH]cc2NC(=O)c2cnc3ccccn23)CC1	< 0.005	0.15	1.6		0.094	2.6	5.9
CO[C@H]1CC[C@H](NC(=O)c2n[nH]cc2NC(=O)c2ccc(F)cc2F)CC1	< 0.005	0.22	4.2		0.053	3.8	11

More lines, main results first:

IC50 [2] [µM]	IC50 (CDK2/Cyclin A2) [µM]	Ratio IC50 [3]	Ratio IC50 [5]	SMILES	IC50 [1] [µM]	EC50 [4] [µM]	EC50 (MRC5) [µM]
0.45	> 10	> 120	5.6	COc1cccc(OC)c1C(=O)Nc1c[nH]nc1C(=O)NN1CCOCC1	0.081	50	> 50
0.03			0.45	CO[C@H]1CC[C@H](NC(=O)c2n[nH]cc2NC(=O)c2ccccc2Nc2cccc(C)c2C)CC1	0.066	5.8	16
	> 10	> 560		COc1cccc(OC)c1C(=O)Nc1c[nH]nc1C(=O)NC1CC2CCC1C2 (stereo unspecified)	0.018	16	> 50
0.005	22	24	0.0058	CO[C@H]1CC[C@H](NC(=O)c2n[nH]cc2NC(=O)c2ncoc2-c2ccccc2)CC1	0.92	> 50	28
0.63	> 10	> 190	12	COc1cccc(OC)c1C(=O)Nc1c[nH]nc1C(=O)NCCN1CCOCC1	0.054	> 50	> 50
> 10	> 10			COc1cccc(OC)c1C(=O)Nc1c[nH]nc1C(=O)O	> 50	> 50	> 50
0.14	4.7	780	23	COc1cccc(OC)c1C(=O)Nc1c[nH]nc1C(=O)NC1CCN(C(=O)OC(C)(C)C)CC1	0.006	12	> 50
0.07	1.6	800	35	COc1cccc(OC)c1C(=O)Nc1c[nH]nc1C(=O)N[C@H]1CC[C@H](O)CC1	0.002	6.4	34
	> 10	> 10000		COc1cccc(OC)c1C(=O)Nc1c[nH]nc1C(=O)NCCCOC(C)C	0.001	6.6	> 50
0.02			1.8	CO[C@H]1CC[C@H](NC(=O)c2n[nH]cc2NC(=O)c2ccccc2Nc2ccccc2)CC1	0.011	4.4	35
0.12	1.3	330	30	COc1cccc(OC)c1C(=O)Nc1c[nH]nc1C(=O)Nc1ccncc1	0.004	8.2	> 50
0.94	> 10	> 31	2.9	COc1cccc(OC)c1C(=O)Nc1c[nH]nc1C(=O)Nc1ccccn1	0.32	> 50	> 50
0.05	1.2	1200	50	COc1cccc(OC)c1C(=O)Nc1c[nH]nc1C(=O)NC1CCCCC1	0.001	4.1	35
0.47	> 10	> 30	1.4	COc1cccc(OC)c1C(=O)Nc1c[nH]nc1C(=O)NCCCN(C)C	0.33	> 50	> 50
0.02	0.07	1.3	0.38	CCc1ccccc1C(=O)Nc1c[nH]nc1C(=O)N[C@H]1CC[C@H](OC)CC1	0.053	2.8	3.4
	> 4.8	4800		COc1cccc(OC)c1C(=O)Nc1c[nH]nc1C(=O)NC1CCC(C)CC1 (mixture of isomers)	0.001	6.7	45
< 0.013	0.1	25		COc1ccccc1C(=O)Nc1c[nH]nc1C(=O)N[C@H]1CC[C@H](OC)CC1	0.004	0.9	1.5
0.08	> 10	> 1300	10	COc1cccc(OC)c1C(=O)Nc1c[nH]nc1C(=O)NC1CCN(Cc2ccccc2)C1 (stereo unspecified)	0.008	8.9	38
0.32	> 10	> 670	21	COc1cccc(OC)c1C(=O)Nc1c[nH]nc1C(=O)NCc1ccccn1	0.015	20	> 50
0.08	2.4	300	10	COc1cccc(OC)c1C(=O)Nc1c[nH]nc1C(=O)NC1CCC1	0.008	12	> 50
0.1	4.8	4800		CCCCCNC(=O)c1n[nH]cc1NC(=O)c1c(OC)cccc1OC	0.001	7.3	> 50
0.09	3.1	1000	30	COc1cc(OC)c(C(=O)Nc2c[nH]nc2C(=O)N[C@H]2CC[C@H](OC)CC2)c(OC)c1	0.003	5.9	> 50
0.22	> 10		18	COc1cccc(OC)c1C(=O)Nc1c[nH]nc1C(=O)NC1CC1	0.012	19	> 50
